Legend:
MDCK [1] = test: Cytotoxicity against dog MDCK cells assessed as modification of cell multiplication rate incubated for 24 hrs followed by compound wash out measured after 24 hrs by cell counting analysis; format: cell-based, Canis lupus familiaris
Summary of the method: (§1)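 Confluent MDCK monolayers plated at 2×10^5/ml were treated after 24 h with compound at 5–40 μg/ml and incubated a further 24 h. Assessed by microscopic examination of morphology, Trypan blue exclusion for viability, and cell counts for multiplication rate.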

MDCK [2] = test: Cytotoxicity against dog MDCK cells assessed as loss of cell viability incubated for 24 hrs followed by compound wash out measured after 24 hrs by trypan blue exclusion assay; format: cell-based, Canis lupus familiaris; summary of the method: as §1
MDCK [3] = test: Cytotoxicity against dog MDCK cells assessed as morphological alterations incubated for 24 hrs followed by compound wash out measured after 24 hrs by microscopic analysis; format: cell-based, Canis lupus familiaris; summary of the method: as §1
MDCK [4] = test: Cytotoxicity against dog MDCK cells assessed as morphological alterations at 40 ug/mL incubated for 24 hrs followed by compound wash out measured after 24 hrs by microscopic analysis; format: cell-based, Canis lupus familiaris; summary of the method: as §1
Influenza A virus = test: Antiviral activity against Influenza virus A/Puerto Rico/8/34 H1N1 infected in dog MDCK cells incubated at 1 hr post-infection measured after 24 hrs by hemagglutininating unit assay; format: functional, organism-based; details: A/Puerto Rico/8/1934(H1N1)
Summary of the method: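 MDCK cells infected with PR8; 1 h after adsorption they were washed, and compound (5–20 μg/ml) or DMSO was added and kept on throughout. Virus released into the supernatant was titrated by HAU assay 24 h p.i. Yield is a percentage of control infected cells given 0.02% DMSO. Means of four experiments, each in duplicate.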

| Structure (SMILES) | Activity (MDCK [1]) | Activity (MDCK [2]) | Activity (MDCK [3]) | Activity (MDCK [4]) | Activity (Influenza A virus) |
| --- | --- | --- | --- | --- | --- |
| CCOC(=O)C1C/C(=C\c2ccc(O)c(O)c2)C(=O)/C(=C/c2ccc(O)c(O)c2)C1 (stereo unspecified) | Dose-dependent effect | Dose-dependent effect | Dose-dependent effect | – | – |
| CCCN1C/C(=C\c2ccc(O)c(O)c2)C(=O)/C(=C/c2ccc(O)c(O)c2)C1 | Dose-dependent effect | Dose-dependent effect | Dose-dependent effect | – | – |
| O=C(/C=C/c1ccc(O)c(O)c1)c1ccc(O)cc1 | Dose-dependent effect | Dose-dependent effect | Dose-dependent effect | – | – |
| O=C1/C(=C/c2ccc(O)c(O)c2)CCC/C1=C\c1ccc(O)c(O)c1 | Dose-dependent effect | Dose-dependent effect | Dose-dependent effect | – | – |
| O=C(/C=C/c1ccc(O)cc1)c1cc(O)cc(O)c1 | Non-toxic | Non-toxic | Non-toxic | Toxic | Dose-dependent effect |
| COc1ccc(/C=C/C(=O)c2ccc(O)cc2O)cc1 | Dose-dependent effect | Dose-dependent effect | Dose-dependent effect | – | – |
| O=C(/C=C/c1ccc(O)c(O)c1)c1ccccc1 | Dose-dependent effect | Dose-dependent effect | Dose-dependent effect | – | – |
| O=C(/C=C/c1ccc(O)c(O)c1)c1ccc(O)cc1O [BUTEIN] | Dose-dependent effect | Dose-dependent effect | Dose-dependent effect | – | – |
| Nc1cccc(C(=O)/C=C/c2ccc(O)c(O)c2)c1 | Dose-dependent effect | Dose-dependent effect | Dose-dependent effect | – | – |
| Cc1ccc(/C=C/C(=O)c2ccc(O)cc2O)cc1 | Dose-dependent effect | Dose-dependent effect | Dose-dependent effect | – | – |
| O=C(/C=C/c1ccc(Cl)cc1)c1ccccc1O | Non-toxic | Non-toxic | Non-toxic | Toxic | Dose-dependent effect |
| O=C(/C=C/c1ccc(O)c(O)c1)/C=C/c1ccc(O)c(O)c1 | Dose-dependent effect | Dose-dependent effect | Dose-dependent effect | – | – |
| O=C(/C=C/c1cc(O)cc(O)c1)c1ccc(O)cc1 | Dose-dependent effect | Dose-dependent effect | Dose-dependent effect | – | – |
| COc1ccc(C(=O)/C=C/c2ccc(F)cc2)c(O)c1 | Dose-dependent effect | Dose-dependent effect | Dose-dependent effect | – | – |

Source: ChEMBL document CHEMBL2146419, “Effects of polyphenol compounds on influenza A virus replication and definition of their mechanism of action” (Bioorg Med Chem, 2012)
